The values below come from ChEMBL document CHEMBL1147071, “Bisphosphonates as inhibitors of Trypanosoma cruzi hexokinase: kinetic and metabolic studies” (J Biol Chem, 2007).

Structures are written as SMILES. ≈ marks a conversion by molar mass, not a printed value. Calls of active or inactive are those of the source. No cut-off for these calls is given here.

The target in experiment [1] is T1, Hexokinase (Trypanosoma cruzi, UniProt Q8ST54).
T1 sequence (Q8ST54 whole entry): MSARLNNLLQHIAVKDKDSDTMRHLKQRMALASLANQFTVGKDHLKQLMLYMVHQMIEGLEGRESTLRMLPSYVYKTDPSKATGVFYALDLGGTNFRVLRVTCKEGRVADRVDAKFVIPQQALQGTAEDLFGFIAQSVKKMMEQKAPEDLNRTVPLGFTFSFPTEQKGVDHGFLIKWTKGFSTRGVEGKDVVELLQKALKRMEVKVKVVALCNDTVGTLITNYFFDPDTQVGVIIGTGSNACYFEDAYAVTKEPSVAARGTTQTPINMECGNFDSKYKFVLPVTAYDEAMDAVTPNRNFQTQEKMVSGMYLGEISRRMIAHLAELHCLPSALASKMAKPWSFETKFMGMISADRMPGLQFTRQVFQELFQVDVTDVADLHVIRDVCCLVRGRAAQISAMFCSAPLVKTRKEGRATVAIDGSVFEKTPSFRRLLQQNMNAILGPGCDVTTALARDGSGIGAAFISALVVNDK
Briefly: Inhibition of glycosomal Trypanosoma cruzi hexokinase in presence of ATP, 2 mM D-glucose and 3 mM MgCl2 by competitive inhibition assay. The procedure, abridged: (§1)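 Purified intact glycosomes from exponential-phase epimastigotes (latency typically >95%) were permeabilized with digitonin 25 µg mg-1 protein for 1 min, pelleted and resuspended in buffer A (sucrose 225 mM, KCl 20 mM, KH2PO4 10 mM, EDTA 5 mM, Tris-HCl 20 mM, MgCl2 1 mM, pH 7.2). Hexokinase was assayed by coupled NADP+ reduction at 340 nm. Against ATP: 2 mM D-glucose, 3 mM MgCl2. Against glucose: 1 mM ATP, 3 mM MgCl2. Kii and Kis were fitted.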

Experiment [2] addresses T1, Hexokinase. Briefly: Inhibition of Trypanosoma cruzi hexokinase in presence of ATP, 2 mM D-glucose and 3 mM MgCl2. Summed up: (§2)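 Homogeneous hexokinase purified from exponential-phase epimastigotes. Activity measured spectrophotometrically by coupling to glucose-6-phosphate dehydrogenase and following NADP+ reduction at 340 nm; rates taken from the initial linear slope. Against ATP: 2 mM D-glucose, 3 mM MgCl2. Against D-glucose: 1 mM ATP, 3 mM MgCl2. Substrate and inhibitor were varied, and Kii and Kis were obtained from fitting plus secondary plots.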

Experiment [3] has as its system Trypanosoma cruzi. Put plainly: Effect on exogenous cholesterol level in Trypanosoma cruzi epimastigotes at 100 uM. It counts as functional. The procedure, abridged: (§3)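 EP stock epimastigotes grown 120 h in LIT medium with 10% newborn calf serum at 28 °C, with or without compound at the stated concentration. Total lipids were extracted, and free sterols were separated from polar lipids by silicic acid column chromatography. Sterols were quantified by capillary gas-liquid chromatography and mass spectrometry and reported as mass percent of free sterols.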

Experiment [4] deals with Trypanosoma cruzi. Put plainly: Effect on exogenous cholesterol level in Trypanosoma cruzi epimastigotes at 50 uM. The experiment is classed as functional. Summed up: as §3
In experiment [5] the test system is Trypanosoma cruzi. Put plainly: Growth inhibition of Trypanosoma cruzi epimastigotes. The experiment is classed as functional, organism-based. Summed up:
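EP epimastigotes grown in LIT medium with 10% newborn calf serum at 28 °C, 120 rpm. Compound added from 100-fold stocks at 1-2 × 10^7 cells ml-1. Densities counted by particle counter and hemocytometer. Percent growth factor based on 96 h growth relative to untreated cells; IC50 from non-linear fit; MIC also reported. Triplicates.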

Experiment [6] has as its target T1, Hexokinase. Put plainly: Inhibition of Trypanosoma cruzi hexokinase in presence of D-glucose, 1 mM ATP and 3 mM MgCl2. The procedure, abridged:
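Hexokinase purified to homogeneity from exponential-phase T. cruzi epimastigotes. Activity was coupled to glucose-6-phosphate dehydrogenase and read as NADP+ reduction at 340 nm, with initial velocity taken from the slope, linear for at least 5 min. D-glucose was varied at fixed inhibitor levels with 1 mM ATP and 3 mM MgCl2. Kii and Kis came from fitting to a mixed-inhibition equation (intercept/slope secondary plots).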

The subject of experiment [7] is Trypanosoma cruzi. Put plainly: Effect on endogenous 24-ethyl-5,7-cholesta-dien-3beta-ol level in Trypanosoma cruzi epimastigotes at 50 uM. The experiment is classed as functional. The procedure, abridged:
as §3

In experiment [8] the target is T1, Hexokinase. Put plainly: Inhibition of glycosomal Trypanosoma cruzi hexokinase in presence of ATP, 2 mM D-glucose and 3 mM MgCl2. The procedure, abridged:
as §1

In experiment [9] the target is T1, Hexokinase. Put plainly: Inhibition of glycosomal Trypanosoma cruzi hexokinase in presence of D-glucose, 1 mM ATP and 3 mM MgCl2. The procedure, abridged:
as §1

Experiment [10] deals with Trypanosoma cruzi. Briefly: Effect on endogenous 24-ethyl-5,7-cholesta-dien-3beta-ol level in Trypanosoma cruzi epimastigotes at 100 uM. It counts as functional. Summed up:
as §3

Experiment [11] has as its system Trypanosoma cruzi. Briefly: Effect on endogenous 24-ethyl-5,7,22-cholesta-trien-3beta-ol level in Trypanosoma cruzi epimastigotes at 50 uM. The experiment is classed as functional. Summed up: as §3
In experiment [12] the target is T1, Hexokinase. Put plainly: Inhibition of Trypanosoma cruzi hexokinase in presence of D-glucose, 1 mM ATP and 3 mM MgCl2 by competitive inhibition assay. The procedure, abridged:
as §2

Experiment [13] concerns Trypanosoma cruzi. Put plainly: Effect on glucose consumption in digitonin permeablized Trypanosoma cruzi. The experiment is classed as functional, organism-based. Summed up: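 Resuspended with PEP 6 mM, ADP 6 mM, NaHCO3 7 mM and L-malate 1 mM. Preincubated 60 min at 28 °C with varying compound concentrations before 3 mM D-glucose was added. Medium glucose was assayed enzymatically every 15 min; IC50 determined.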

The target of experiment [14] is T1, Hexokinase. Briefly: Inhibition of Trypanosoma cruzi hexokinase in presence of ATP, 2 mM D-glucose and 3 mM MgCl2 by mixed inhibition assay.
Experiment [15] concerns the target T1, Hexokinase. Briefly: Inhibition of glycosomal Trypanosoma cruzi hexokinase in presence of D-glucose, 1 mM ATP and 3 mM MgCl2 by competitive inhibition assay. The procedure, abridged: as §1
The test system of experiment [16] is Trypanosoma cruzi. Briefly: Effect on endogenous Ergosta-5,7-dien-3beta-ol level in Trypanosoma cruzi epimastigotes at 20 uM. It counts as functional. Summed up: as §3
Experiment [17] has as its system Trypanosoma cruzi. Briefly: Effect on endogenous 24-ethyl-5,7,22-cholesta-trien-3beta-ol level in Trypanosoma cruzi epimastigotes at 20 uM. The experiment is classed as functional. Summed up:
as §3

In experiment [18] the test system is Trypanosoma cruzi. Put plainly: Inhibition of glucose consumption in Trypanosoma cruzi epimastigotes after 120 hrs. It counts as functional, organism-based. Summed up:
(§4)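 Epimastigotes cultured in LIT medium at 28 °C with agitation, with or without 15 µM compound. Cell proliferation, medium glucose and ammonium (enzymatic assays) and medium pH were followed over time. Triplicates.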

Experiment [19] deals with Trypanosoma cruzi. Briefly: Reduction in proliferation of Trypanosoma cruzi epimastigotes at 15 uM. The experiment is classed as functional, organism-based. The procedure, abridged: as §4
The test system of experiment [20] is Trypanosoma cruzi. Briefly: Effect on endogenous 24-ethyl-5,7-cholesta-dien-3beta-ol level in Trypanosoma cruzi epimastigotes at 20 uM. The experiment is classed as functional. Summed up:
as §3

The test system of experiment [21] is Trypanosoma cruzi. Put plainly: Effect on endogenous 24-methyl-5,7,22-cholesta-trien-3beta-ol level in Trypanosoma cruzi epimastigotes at 20 uM. It counts as functional. The procedure, abridged: as §3
Experiment [22] deals with Trypanosoma cruzi. Put plainly: Effect on endogenous Ergosta-5,7-24(24')-trien-3beta-ol level in Trypanosoma cruzi epimastigotes at 20 uM. It counts as functional. Summed up: as §3
Experiment [23] has as its system Trypanosoma cruzi. Put plainly: Effect on endogenous Ergosta-7-24(24')-dien-3beta-ol level in Trypanosoma cruzi epimastigotes at 20 uM. It counts as functional. The procedure, abridged:
as §3

The test system of experiment [24] is Trypanosoma cruzi. Briefly: Effect on exogenous cholesterol level in Trypanosoma cruzi epimastigotes at 20 uM. The experiment is classed as functional. The procedure, abridged:
as §3

The subject of experiment [25] is Trypanosoma cruzi. Briefly: Inhibition of glucose consumption in Trypanosoma cruzi epimastigotes after 96 hrs. It counts as functional, organism-based. Summed up: as §4

Consider `O=P(O)(O)C(O)(Cc1ccncc1)P(=O)(O)O`, for which the Ki on Hexokinase [1] amounted to 11.4 µM; at Hexokinase [2], 4.3 µM; at Hexokinase [6], 6 µM; at Hexokinase [8], 10.5 µM; on Hexokinase [9], 43.9 µM; at Hexokinase [12], 3.3 µM. The Ki at Hexokinase [14] was found to be 2.8 µM; at Hexokinase [15], 3.4 µM. The Activity with Trypanosoma cruzi [3] was 93.3%; in the experiment on Trypanosoma cruzi [4] it was 70.9%; with Trypanosoma cruzi [7], 14.5%; with Trypanosoma cruzi [10] it was 6.7%; in the experiment on Trypanosoma cruzi [11], 14.6%. The IC50 was determined as 40.6 µM in the experiment with Trypanosoma cruzi [5] and 10.3 µM in the experiment with Trypanosoma cruzi [13]. The MIC with Trypanosoma cruzi [5] turned out to be 200 µM (≈ 56.6 µg/mL).
On to `O=P(O)(O)C(Nc1cccc(Br)c1)P(=O)(O)O`, for which the Ki was determined as 2.6 µM at Hexokinase [1]; 1.2 µM on Hexokinase [2]; 10.6 µM on Hexokinase [9]; 0.4 µM on Hexokinase [12]; 0.6 µM on Hexokinase [14]; 2.9 µM on Hexokinase [15]. For the same compound, the Activity in the experiment with Trypanosoma cruzi [16] was 18%; in the experiment with Trypanosoma cruzi [17], 18.3%; with Trypanosoma cruzi [20], 3.4%; in the experiment on Trypanosoma cruzi [21], 31%; with Trypanosoma cruzi [22], 6%; with Trypanosoma cruzi [23], 2%. The Activity with Trypanosoma cruzi [24] is recorded as 21.3%. In addition, the result in the experiment with Trypanosoma cruzi [18] and in the experiment with Trypanosoma cruzi [19] was Active. The IC50 in the experiment on Trypanosoma cruzi [5] was 7 µM; in the experiment on Trypanosoma cruzi [13], 1.2 µM. In addition, the MIC with Trypanosoma cruzi [5] came to 20 µM (≈ 6.92 µg/mL).
With `CCn1c2ccccc2c2cc(NC(P(=O)(O)O)P(=O)(O)O)ccc21`, the Ki at Hexokinase [1] is 1.2 µM; at Hexokinase [2] it was 2.8 µM; on Hexokinase [8], 1.7 µM; at Hexokinase [9] it was 4.3 µM; on Hexokinase [12], 0.5 µM; at Hexokinase [14], 1.7 µM. Also, the Ki on Hexokinase [15] came to 2.4 µM. In addition, the Activity is on record as 26.3% in the experiment on Trypanosoma cruzi [16]; 19.3% in the experiment with Trypanosoma cruzi [17]; 8.4% in the experiment on Trypanosoma cruzi [20]; 23.4% in the experiment with Trypanosoma cruzi [21]; 3.8% in the experiment on Trypanosoma cruzi [22]; 18.8% in the experiment with Trypanosoma cruzi [24]. For the same compound, the result in the experiment with Trypanosoma cruzi [19] and with Trypanosoma cruzi [25] was Active. Moreover, the IC50 in the experiment with Trypanosoma cruzi [5] came out at 6.4 µM; with Trypanosoma cruzi [13] it was 0.62 µM. Moreover, the MIC against Trypanosoma cruzi [5] was 20 µM (≈ 7.69 µg/mL).

The term Ki denotes a dissociation constant, usually derived from enzyme kinetics or from competition with a known ligand. By IC50 is commonly meant the point on the concentration scale where inhibition reaches its midpoint. A low value points to greater potency. One may read the MIC as the least concentration at which growth counts as inhibited. Low values mean greater potency, high ones weaker potency.
